Data on two compounds can be found in PMC11071470 (bioRxiv, 2024).

Experiment [1] concerns the target A3Bctd (Homo sapiens, UniProt Q9UH17). Kind of experiment: Intact protein mass spectrometry. Format: binding. The procedure, abridged:
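Covalent test compound incubated with A3Bctd for 1 h and 3 h at varying molar equivalents of compound over protein, then analysed by intact protein mass spectrometry. Degree of covalent adduction was quantified from the intensity of the adduct mass species.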

The target of experiment [2] is T1, UDG (Escherichia coli, UniProt P12295).
T1 sequence (P12295 1-229): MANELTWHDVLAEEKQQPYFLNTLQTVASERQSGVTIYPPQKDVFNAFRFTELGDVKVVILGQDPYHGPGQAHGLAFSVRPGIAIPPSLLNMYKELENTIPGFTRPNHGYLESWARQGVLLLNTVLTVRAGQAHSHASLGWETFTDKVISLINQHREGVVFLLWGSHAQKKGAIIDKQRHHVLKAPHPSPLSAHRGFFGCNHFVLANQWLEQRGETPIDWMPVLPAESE
Particulars: cited from earlier work.

Chain of A3Bctd (Q9UH17 193-382): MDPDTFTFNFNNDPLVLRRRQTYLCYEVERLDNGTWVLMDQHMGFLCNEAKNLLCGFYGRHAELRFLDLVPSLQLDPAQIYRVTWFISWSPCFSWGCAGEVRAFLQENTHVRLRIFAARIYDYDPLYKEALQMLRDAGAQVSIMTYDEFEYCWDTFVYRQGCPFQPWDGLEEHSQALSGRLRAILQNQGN

As to `CCC1(O)CCCN(C(=O)c2ccc(-c3ccc(F)c(NC(=O)CCl)c3)cc2)C1` (centres unmarked) [Compound 24], in experiment [1], the “multiple adduction events (in words)” value was “Multiple adduction events are detected”. Consider `O=C(O)C1=CC(=C(c2ccc(O)c(C(=O)O)c2)c2ccc(O)c(C(=O)O)c2)C=CC1=O` [MN1, aurintricarboxylic acid], for which the “inhibition of UDG (in words)” value in experiment [2] is “inhibits UDG”.
